Experimental data published in ChEMBL document CHEMBL4354866, “TREK Channel Family Activator with a Well-Defined Structure-Activation Relationship for Pain and Neurogenic Inflammation” (J Med Chem, 2020).
Substitutions are numbered along the chain they refer to. Active and inactive are the calls of the source.

What was measured:
[1] = target: T1, Potassium channel subfamily K member 2 (Homo sapiens) (UniProt O95069); assay: Activation of recombinant human TREK1 expressed in HEK293T cells assessed as change in single channel conductance by inside-out patch electrophysiological analysis; type: cell-based
T1 sequence (whole entry): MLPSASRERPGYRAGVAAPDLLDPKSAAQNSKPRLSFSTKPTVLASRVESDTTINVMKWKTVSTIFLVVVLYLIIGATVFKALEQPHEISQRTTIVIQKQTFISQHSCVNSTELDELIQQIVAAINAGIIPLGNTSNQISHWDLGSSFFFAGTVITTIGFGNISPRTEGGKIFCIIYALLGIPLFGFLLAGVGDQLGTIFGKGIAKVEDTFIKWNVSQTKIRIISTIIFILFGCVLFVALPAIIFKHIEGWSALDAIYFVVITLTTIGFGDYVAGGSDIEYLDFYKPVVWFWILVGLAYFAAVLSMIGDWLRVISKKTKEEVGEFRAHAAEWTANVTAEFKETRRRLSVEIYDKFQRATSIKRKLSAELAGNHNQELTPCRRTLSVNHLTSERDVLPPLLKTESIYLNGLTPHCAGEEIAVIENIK
Procedure, shortened: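 Inside-out patches from HEK-293T cells expressing human TREK-1 (pEGFP-N1), 10 μM compound. Conductance taken as first open-state amplitude over voltage at -60 or +60 mV.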

[2] = target: Potassium channel subfamily K member 9 (Homo sapiens) (UniProt Q9NPC2); assay: Activation of recombinant human TASK3 expressed in HEK293T cells assessed as increase in K+ current amplitude at 10 uM by whole cell voltage clamp electrophysiological analysis; type: cell-based
Procedure, shortened: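 HEK-293T cells transiently transfected with the human K2P channel. Whole-cell clamp at -60 mV, 500-ms ramp -120 to +60 mV. Pipette 140 KCl (pH 7.4), external 145 NaCl/4 KCl (pH 7.3). Compound 10 μM, diluted from 10 mM DMSO stock into external solution.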

Mus musculus [3] = assay: Analgesic activity in CFA-induced mouse model of chronic inflammatory pain assessed as reduction in mechanical allodynia at 5 mg/kg, ip measured up to 90 mins by von frey test; type: functional, organism-based
Procedure, shortened: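 CFA (20 μl s.c.) injected into the left hindpaw of mice; compound given i.p. in DMSO/Tween 80/saline vehicle. Mice acclimated 3 days on a wire-mesh floor; mechanical threshold measured with von Frey filaments applied in ascending order.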

[4] = system: Potassium channel subfamily K member 2 (Homo sapiens), O95069 [Y285A]; assay: Activation of recombinant human TREK1 Y285A mutant expressed in HEK293T cells assessed as increase in K+ current amplitude by whole cell voltage clamp electrophysiological analysis; type: cell-based
Procedure, shortened: (§1)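 Transiently transfected HEK-293T cells, whole-cell voltage clamp. Held at -60 mV, 500-ms ramp -120 to +60 mV. Pipette (mM) 140 KCl, 5 EGTA, 10 HEPES, pH 7.4; external 145 NaCl, 4 KCl, pH 7.3. Compound diluted from 10 mM DMSO stock and applied extracellularly. Current increase over control fitted to concentration–response curves for EC50.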

[5] = system: T2, Potassium channel subfamily K member 2 (Homo sapiens), O95069 [I158A]; assay: Activation of recombinant human TREK1 I158A mutant expressed in HEK293T cells assessed as increase in K+ current amplitude by whole cell voltage clamp electrophysiological analysis; type: cell-based; procedure, shortened: as §1
T2 sequence (whole entry): T1 sequence (whole entry) with I158A

Mus musculus [6] = assay: Analgesic activity in mouse assessed as increase in tail flick latency time at 5 mg/kg, ip at 5 to 52 degC by tail immersion test; type: functional, organism-based
Procedure, shortened: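 Male BALB/c or C57BL/6 mice, 6–8 weeks, acclimated in a holder 15 min/day for 3 days. Distal 3 cm of tail immersed at 5, 20, 40, 46 or 52 °C; flick latency recorded, cut-off 15 s. Compound i.p. in 5% DMSO/5% Tween 80/90% saline (1.25–10 mg/kg at 52 °C; 5 mg/kg across temperatures).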

Mus musculus [7] = assay: Analgesic activity in mouse model of spared nerve injury assessed as reduction in cold hyperalgesia at 5 mg/kg, ip measured at 7 days interval for up to 21 days post spared nerve injury by cold plantar test; type: functional, organism-based
Procedure, shortened: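 SNI mice acclimated 3 days on a 6 mm glass plate; compound 5 mg/kg i.p. A dry-ice-packed syringe was applied to the centre of the left hindpaw. Withdrawal latency timed by stopwatch, cut-off 30 s; n = 8–10.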

[8] = target: Potassium channel subfamily K member 2 (Homo sapiens, UniProt O95069, I293A); assay: Activation of recombinant human TREK1 I293A mutant expressed in HEK293T cells assessed as increase in K+ current amplitude by whole cell voltage clamp electrophysiological analysis; type: cell-based; procedure, shortened: as §1
[9] = target: T3, Potassium channel subfamily K member 2 (Rattus norvegicus) (UniProt Q920B6); assay: Activation of TREK in depolarized Sprague-Dawley rat DRG neurons assessed as resting membrane potential at 10 uM by whole cell […] electrophysiological analysis
T3 sequence (whole entry): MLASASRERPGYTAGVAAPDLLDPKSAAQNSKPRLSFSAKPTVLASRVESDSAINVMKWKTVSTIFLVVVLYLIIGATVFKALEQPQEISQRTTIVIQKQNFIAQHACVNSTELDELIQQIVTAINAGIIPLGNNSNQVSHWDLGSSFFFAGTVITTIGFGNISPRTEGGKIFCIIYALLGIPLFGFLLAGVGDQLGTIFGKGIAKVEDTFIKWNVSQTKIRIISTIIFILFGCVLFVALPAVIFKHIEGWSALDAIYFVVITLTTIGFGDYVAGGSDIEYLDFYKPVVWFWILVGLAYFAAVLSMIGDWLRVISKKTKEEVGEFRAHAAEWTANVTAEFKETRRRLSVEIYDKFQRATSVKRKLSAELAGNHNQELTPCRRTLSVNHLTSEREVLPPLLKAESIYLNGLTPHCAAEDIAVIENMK
Procedure, shortened: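 Dissociated rat DRG neurons in current clamp, held at 0 pA. Resting membrane potential recorded before and during 10 μM compound; n = 18 cells from 4 rats; paired t test.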

[10] = target: T4, Potassium channel subfamily K member 2 (Homo sapiens, UniProt O95069); assay: (§2) Activation of recombinant human TREK1 expressed in HEK293T cells assessed as increase in K+ current amplitude by whole cell voltage clamp electrophysiological analysis; type: cell-based; procedure, shortened: as §1
T4 sequence (O95069 whole entry): T1 sequence (whole entry)

[11] = target: T1, Potassium channel subfamily K member 2 (Homo sapiens); assay: as §2; type: cell-based; procedure, shortened: as §1

Chain of Potassium channel subfamily K member 9 (Homo sapiens) (Q9NPC2 whole entry): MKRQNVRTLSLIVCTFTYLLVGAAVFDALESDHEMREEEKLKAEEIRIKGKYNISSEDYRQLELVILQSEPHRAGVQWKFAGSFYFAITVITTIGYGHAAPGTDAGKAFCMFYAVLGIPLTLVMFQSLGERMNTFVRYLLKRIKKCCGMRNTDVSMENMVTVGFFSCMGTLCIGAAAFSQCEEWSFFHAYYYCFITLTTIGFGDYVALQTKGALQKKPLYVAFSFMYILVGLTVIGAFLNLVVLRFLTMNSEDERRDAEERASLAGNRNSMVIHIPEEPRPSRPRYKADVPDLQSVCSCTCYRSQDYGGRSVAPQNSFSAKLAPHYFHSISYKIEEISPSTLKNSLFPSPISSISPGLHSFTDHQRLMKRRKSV
Chain of Potassium channel subfamily K member 2 (Homo sapiens, UniProt O95069, I293A) (O95069 whole entry I293A): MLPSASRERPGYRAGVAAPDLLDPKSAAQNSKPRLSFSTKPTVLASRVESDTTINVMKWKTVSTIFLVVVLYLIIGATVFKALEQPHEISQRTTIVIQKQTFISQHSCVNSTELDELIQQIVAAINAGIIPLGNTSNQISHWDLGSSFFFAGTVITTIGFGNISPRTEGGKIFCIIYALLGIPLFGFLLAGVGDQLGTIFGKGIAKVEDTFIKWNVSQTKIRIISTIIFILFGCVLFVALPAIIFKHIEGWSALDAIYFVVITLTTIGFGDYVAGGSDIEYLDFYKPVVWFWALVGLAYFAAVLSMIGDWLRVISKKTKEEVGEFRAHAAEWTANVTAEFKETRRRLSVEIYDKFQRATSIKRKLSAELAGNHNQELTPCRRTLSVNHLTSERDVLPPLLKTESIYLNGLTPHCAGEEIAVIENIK

Cc1ccc2nc(-c3ccc(NC(=O)[C@@H]4CC[C@H](C(=O)O)C4)cc3)sc2c1
Activity [1]: inactive | Activity [2]: Active | Activity (Mus musculus [3]): Active | Activity [4]: inactive | Activity [5]: inactive | Activity (Mus musculus [6]): Active | Activity (Mus musculus [7]): Active | EC50 [8]: 7.98 µM | Activity [9]: 1.12 mV | EC50 [10]: 12.8 µM | Activity [11]: Dose-dependent effect
